In ChEMBL document CHEMBL3808369, “Identification of Cyproheptadine as an Inhibitor of SET Domain Containing Lysine Methyltransferase 7/9 (Set7/9) That Regulates Estrogen-Dependent Transcription” (J Med Chem, 2016):
Active and inactive are the calls of the source. The rule behind the calls is not given here.

How the values were obtained:
[1] = target: T1, Histone-lysine N-methyltransferase SETD7 (Homo sapiens) (UniProt Q8WTS6); test: Competitive inhibition of recombinant Set7/9 (unknown origin) expressed in Escherichia coli BL21 (DE3) using varying Ac-KRSK-MCA peptide as substrate in presence of SAM preincubated for 1 hr followed by substrate addition measured after 15 mins by Lineweaver-Burk plot analysis
T1 sequence (whole entry): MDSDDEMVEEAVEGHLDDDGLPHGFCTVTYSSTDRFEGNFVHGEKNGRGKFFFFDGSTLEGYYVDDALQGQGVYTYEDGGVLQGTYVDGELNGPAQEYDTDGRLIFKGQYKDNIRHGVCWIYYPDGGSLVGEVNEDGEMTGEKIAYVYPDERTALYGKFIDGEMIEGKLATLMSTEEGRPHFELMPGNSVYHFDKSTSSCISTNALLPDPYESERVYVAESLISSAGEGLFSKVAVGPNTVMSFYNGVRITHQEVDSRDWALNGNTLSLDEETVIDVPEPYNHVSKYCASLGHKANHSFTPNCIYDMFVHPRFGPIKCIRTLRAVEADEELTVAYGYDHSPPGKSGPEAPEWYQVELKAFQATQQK
How it was run: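 His6-tagged Set7/9 purified by Ni2+ affinity from E. coli BL21(DE3) after induction with 0.1 mM IPTG at 18 °C for 24 h. Kinetics were run in a fluorogenic HMT assay using Ac-KRSK-MCA peptide, with either SAM or peptide concentration varied. Initial velocities were analysed by Lineweaver–Burk plot, four independent assays.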

MCF7 = test: Antitumor activity against Fucci introduced human MCF7 cells xenografted in Balb/c-nu/nu mouse at 20 mg/kg, ip qd administered as continuous dose for 8 days measured every 3 to 4 days until day 15; assay type: functional, organism-based
How it was run: (§1)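 Female Balb/C-nu/nu mice, 7 weeks old, each inoculated with about 2 × 10^7 Fucci-MCF7 cells in the mammary gland. Dosing started when tumors reached about 100 mm3, 13 days after inoculation. 20 mg/kg given ip once daily, days 1–8, in saline with 10% ethanol; a vehicle group ran alongside. Caliper tumor volume (a2b)/2 and body weight were recorded every 3 or 4 days to day 15. Six mice per group, mean ± SE.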

[2] = target: T1, Histone-lysine N-methyltransferase SETD7 (Homo sapiens); test: Inhibition of Set7/9 in human MCF7 cells assessed as suppression of beta-estradiol-induced cell viability incubated for 4 days by haemocytometer; assay type: cell-based
How it was run: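 MCF7 cells (1.5 × 10^4 per well) switched to estrogen-free medium after 24 h. Drug added with or without 10 nM β-estradiol, 4 days' incubation. Cells counted by hemocytometer. Four independent assays.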

Mus musculus = test: Effect on body weight in Balb/c-nu/nu mouse xenografted with Fucci introduced human MCF7 cells at 20 mg/kg, ip qd administered as continuous dose for 8 days measured every 3 to 4 days until day 15; assay type: ADME, organism-based; conditions: in vivo; how it was run: as §1
[3] = target: T2, Histone-lysine N-methyltransferase SUV39H1 (Homo sapiens) (UniProt O43463); test: Inhibition of Suv39h1 (unknown origin) by ELISA
T2 sequence (whole entry): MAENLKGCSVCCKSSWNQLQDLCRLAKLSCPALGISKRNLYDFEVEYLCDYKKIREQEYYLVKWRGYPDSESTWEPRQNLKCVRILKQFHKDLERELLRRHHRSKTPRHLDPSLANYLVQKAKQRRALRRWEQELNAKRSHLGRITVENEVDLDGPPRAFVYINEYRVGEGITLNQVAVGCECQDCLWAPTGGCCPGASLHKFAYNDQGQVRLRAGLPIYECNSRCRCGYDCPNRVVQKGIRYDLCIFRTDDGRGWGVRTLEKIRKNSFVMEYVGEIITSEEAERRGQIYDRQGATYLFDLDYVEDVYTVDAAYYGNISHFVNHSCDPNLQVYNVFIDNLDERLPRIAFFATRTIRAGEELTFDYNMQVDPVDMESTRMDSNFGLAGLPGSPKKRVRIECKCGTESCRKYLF

CN1CCC(=C2c3ccccc3C=Cc3ccccc32)CC1 [CYPROHEPTADINE]
inhibition [1]: Active | TGI (MCF7): Active | inhibition [2]: Dose-dependent effect | Activity (Mus musculus): Non-toxic | inhibition [3]: Active
